Data on nine compounds can be found in publication PMC6931396 (Journal of medicinal chemistry, 2019).

Data set [1] deals with TOPFlash luciferase reporter (three wild-type Tcf4 binding sites) in β-catenin activated HEK293 cells. Briefly: TOPFlash luciferase reporter assay. The settings on record: 24 h. Type of data set: cell-based. In outline: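 HEK293 cells were co-transfected with FuGENE 6, using 45 ng TOPFlash or FOPFlash reporter plus 135 ng pcDNA3.1-β-catenin. Cells were grown 24 h in DMEM with 10% FBS at 37 °C, then treated with test compound at various concentrations. After 24 h, luciferase activity was read by a dual-luciferase system, normalized, and compared with DMSO-treated cells. Triplicate; unpaired two-tailed t-test.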
In general terms: In a reporter assay the amount or activity of a reporter protein is the signal.

The conditions of data set [2]: unless converted into the ester form; previous study; cited from earlier work.
For data set [3], the target named is T1, β-catenin/Tcf PPI (human β-catenin residues 138–781 / fluorescein-labeled human Tcf4 residues 7–51) (Homo sapiens, UniProt P35222).
T1 sequence (P35222 138-781): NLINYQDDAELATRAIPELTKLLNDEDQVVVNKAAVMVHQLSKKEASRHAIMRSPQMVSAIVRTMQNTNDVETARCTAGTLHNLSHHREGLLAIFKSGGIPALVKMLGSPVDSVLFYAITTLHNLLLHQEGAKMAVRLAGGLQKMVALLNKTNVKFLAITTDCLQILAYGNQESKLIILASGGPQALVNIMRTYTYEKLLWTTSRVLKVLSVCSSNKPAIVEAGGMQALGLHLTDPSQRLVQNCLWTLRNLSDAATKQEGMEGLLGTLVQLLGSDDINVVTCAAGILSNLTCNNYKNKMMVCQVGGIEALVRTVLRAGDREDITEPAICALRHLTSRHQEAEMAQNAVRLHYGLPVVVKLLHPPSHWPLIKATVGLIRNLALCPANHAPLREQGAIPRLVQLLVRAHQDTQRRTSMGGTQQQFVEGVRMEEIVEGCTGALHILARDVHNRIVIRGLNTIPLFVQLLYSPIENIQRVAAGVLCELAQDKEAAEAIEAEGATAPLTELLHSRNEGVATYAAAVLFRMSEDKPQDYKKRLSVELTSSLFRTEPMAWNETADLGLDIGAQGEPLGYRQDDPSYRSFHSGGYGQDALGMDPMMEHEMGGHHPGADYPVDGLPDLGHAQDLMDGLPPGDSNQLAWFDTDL
The format is binding.

The test system of data set [4] is SW480 cells. Briefly: HPLC–MS based cell bioavailability assay. Type of data set: in vitro ADME. To be noted: for cell-bound concentration: 37 °C, 3 h incubation in 5 mL DMEM with 10% FBS, input concentration 25 μM.
The subject of data set [5] is TNBC MDA-MB-231 cells. Briefly: Matrigel invasion assay. The format is cell-based, human. To be noted: 10 μM, 24 h.
For data set [6], the system named is β-catenin/E-cadherin PPI in HCT116 cells. As to the kind of experiment: Co-IP in HCT116 cells, β-catenin/E-cadherin. Type of data set: cell-based. The settings on record: concentrations sufficient to disrupt β-catenin/Tcf PPI.
Data set [7] relates to β-catenin/APC PPI in HCT116 cells. As to the kind of experiment: Co-IP in HCT116 cells, β-catenin/APC. Type of data set: cell-based. To be noted: concentrations sufficient to disrupt β-catenin/Tcf PPI.
Data set [8] relates to β-catenin/Tcf PPI in HCT116 cells. As to the kind of experiment: Co-IP in HCT116 cells, β-catenin/Tcf. Type of data set: cell-based. The settings on record: HCT116 cells treated 24 h.
The subject of data set [9] is TNBC MDA-MB-231 cells. As to the kind of experiment: Scratch wound healing assay. The format is cell-based, human. The settings on record: 10 μM, 10% serum, mitomycin 10 μg/mL, 14 h. In outline:
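Wounds were scraped with a sterile 200 µL pipette tip into ~70–80% confluent MDA-MB-231 monolayers. Cells were kept in DMEM with 10% FBS plus 10 µg/mL mitomycin to block proliferation, with test compound or vehicle (0.2% DMSO). Wounds were imaged immediately and at 14 h. […] Mean ± SD, n=3.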

As for `CCOC(=O)CC[C@H](NC(=O)[C@H](CC(=O)OCC)NC(=O)[C@H](Cc1ccc2ccccc2c1)NC(=O)c1cc2cc(OC)ccc2[nH]1)C(=O)OC` [(Et)-15], the TOPFlash luciferase activity result in data set [1] (concentration of up to 200 μM) was “did not inhibit”.

On to `COC(=O)[C@H](CCC(=O)O)NC(=O)[C@H](CC(=O)O)NC(=O)[C@H](Cc1ccc2ccccc2c1)NC(=O)Cc1cc2cc(Cl)ccc2[nH]1` [Compound 1], for which the “activity in cell-based assays” value in data set [2] was “almost inactive”.

With `COC(=O)[C@H](CCC(=O)O)NC(=O)[C@H](CC(=O)O)NC(=O)[C@H](Cc1ccc2ccccc2c1)NC(=O)Cc1c[nH]c2ccc(Cl)cc12` [Compound 2], the “inhibitory potency for β-catenin/Tcf PPI in words” value in data set [3] is reported as “great loss of potency”.

In the case of `COC(=O)[C@H](CCC(=O)O)NC(=O)[C@H](CC(=O)O)NC(=O)[C@H](Cc1ccc2ccccc2c1)NC(=O)Cc1c[nH]c2cc(Cl)ccc12` [Compound 3], the “inhibitory potency for β-catenin/Tcf PPI in words” value in data set [3] is “great loss of potency”.

As for `COC(=O)[C@H](CCC(=O)O)NC(=O)[C@H](CC(=O)O)NC(=O)[C@H](Cc1ccc2ccccc2c1)NC(=O)c1cc2c(Cl)cc(Cl)cc2[nH]1` [Compound 19], in data set [3], the “potency improvement over 9” value is ~ 3 fold.

For `O=C(O)CC[C@H](NC(=O)[C@H](CC(=O)O)NC(=O)[C@H](Cc1ccc2ccccc2c1)NC(=O)c1cc2cc(Cl)ccc2[nH]1)C(=O)Nc1ccccc1` [Compound 21, (S)-4-((S)-3-Carboxy-2-((S)-2-(5-chloro-1H-indole-2-carboxamido)-3-(naphthalen-2-yl)propanamido)propanamido)-5-oxo-5-(phenylamino)pentanoic Acid], in data set [3], the “potency improvement over 9” value was found to be 3.4 fold.

In turn, `O=C(O)CC[C@H](NC(=O)[C@H](Cc1nn[nH]n1)NC(=O)[C@H](Cc1ccc2ccccc2c1)NC(=O)c1cc2cc(Cl)ccc2[nH]1)C(=O)Nc1ccc(OC(F)(F)F)cc1` [Compound 53, (S)-4-((S)-2-((S)-2-(5-Chloro-1H-indole-2-carboxamido)-3-(naphthalen-2-yl)propanamido)-3-(2H-tetrazol-5-yl)propanamido)-5-oxo-5-((4-(trifluoromethoxy)phenyl)amino)pentanoic Acid] came in with a cell-bound concentration in data set [4] of 0.17 nmol/million SW480 cells.

For the compound `NC(=O)CC[C@H](NC(=O)[C@H](Cc1nn[nH]n1)NC(=O)[C@H](Cc1ccc2ccccc2c1)NC(=O)c1cc2cc(Cl)ccc2[nH]1)C(=O)Nc1ccc(OC(F)(F)F)cc1` [Compound 55, (S)-2-((S)-2-((S)-2-(5-Chloro-1H-indole-2-carboxamido)-3-(naphthalen-2-yl)propanamido)-3-(2H-tetrazol-5-yl)propanamido)-N^1-(4-(trifluoromethoxy)phenyl)pentanediamide], the TOPFlash luciferase activity entry in data set [1] (different concentrations) is on record as “suppressed the TOPFlash luciferase activities in dose-dependent manners”.

As for `CCOC(=O)CC[C@H](NC(=O)[C@H](Cc1nn[nH]n1)NC(=O)[C@H](Cc1ccc2ccccc2c1)NC(=O)c1cc2cc(Cl)ccc2[nH]1)C(=O)Nc1ccc(OC(F)(F)F)cc1` [Compound 56, Ethyl (S)-4-((S)-2-((S)-2-(5-Chloro-1H-indole-2-carboxamido)-3-(naphthalen-2-yl)propanamido)-3-(2H-tetrazol-5-yl)-propanamido)-5-oxo-5-((4-(trifluoromethoxy)phenyl)amino)-pentanoate], the “inhibition of TNBC cell invasion” value in data set [5] is given as “effectively inhibit”. Moreover, in data set [6], the “effect on β-catenin/E-cadherin PPI (co-IP)” value was “had no effect”. The same compound had a cell-bound concentration in data set [4] of 1.4 nmol/million SW480 cells. In addition, in [4] (24 h incubation with SW480 cells in 5 mL DMEM with 10% FBS), the “transformation into 53” value is “did not transform into 53”. Besides, the “effect on β-catenin/APC PPI (co-IP)” value in [7] is “had no effect”. The TOPFlash luciferase activity result in [1] (different concentrations) is “suppressed the TOPFlash luciferase activities in dose-dependent manners”. Further, the “inhibition of β-catenin/Tcf PPI (co-IP)” value in data set [8] is listed as “dose-dependently inhibited”. Moreover, the “inhibition of TNBC cell migration” value in data set [9] was “effectively inhibit”.
